Results as given in ChEMBL document CHEMBL4321838, “Drug Design Targeting T-Cell Factor-Driven Epithelial-Mesenchymal Transition as a Therapeutic Strategy for Colorectal Cancer” (J Med Chem, 2019).

Legend:
[1] = target: DNA topoisomerase 2-alpha (Homo sapiens, UniProt P11388); test: Inhibition of human topoisomerase 2alpha mediated decatenation at 30 uM using kDNA as susbtrate preincubated for 20 mins followed by substrate and ATP addition and measured after 1 hr by ethidium bromide staining based gel electrophoresis method relative to control
How it was run: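 Human TOP2A (3 U) preincubated 20 min at 37 °C with compound at 30 μM in 1.2% DMSO. Reaction started with 2 mM ATP and 35 ng kDNA and run 1 h at 37 °C. Products resolved on 0.8% agarose in TBE with 0.2 μg/mL ethidium bromide; decatenated bands compared with vehicle.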

[2] = Drug metabolism in CD-1 mouse active microsomes assessed as metabolite formation at rate of biphasic kinetics by LC-MS/MS analysis; assay type: ADME, Microsome
[3] = Drug metabolism in CD-1 mouse active microsomes assessed as metabolite formation at rate of first-order kinetics by LC-MS/MS analysis; assay type: ADME, Microsome
[4] = Metabolic stability in CD-1 mouse inactive microsomes incubated for 1 hr by LC-MS/MS analysis; assay type: ADME, Microsome
[5] = compound: COc1cc(NC(C)=O)c(O)c2nccc(-c3ccccc3NC(=O)c3ccccc3)c12; test: Competitive inhibition of human topoisomerase 2alpha ATPase activity assessed as Vmax for ATP hydrolysis with DNA relaxation at 5 uM using supercoiled plasmid DNA as susbtrate after 1 hr by malachite green assay/Michelis-Menten kinetics analysis (reference value: 0.652 to 0.6529 pmol/s)
[6] = compound: Cn1ccc2c(c1=O)C(=O)c1nccc3c1c-2nc1ccccc13; test: Competitive inhibition of human topoisomerase 2alpha ATPase activity assessed as Km for ATP hydrolysis with DNA relaxation at 20 uM using supercoiled plasmid DNA as susbtrate after 1 hr by malachite green assay/Michelis-Menten kinetics analysis (reference value: 317.8 to 350.1 microM)
[7] = compound: COc1cc(NC(C)=O)c(O)c2nccc(-c3ccccc3NC(=O)c3ccccc3)c12; test: (§1) Competitive inhibition of human topoisomerase 2alpha ATPase activity assessed as Km for ATP hydrolysis with DNA relaxation at 10 uM using supercoiled plasmid DNA as susbtrate after 1 hr by malachite green assay/Michelis-Menten kinetics analysis (reference value: 317.8 to 350.1 microM)
[8] = compound: Cn1ccc2c(c1=O)C(=O)c1nccc3c1c-2nc1ccccc13; test: as §1
[9] = compound: Cn1ccc2c(c1=O)C(=O)c1nccc3c1c-2nc1ccccc13; test: Competitive inhibition of human topoisomerase 2alpha ATPase activity assessed as Vmax for ATP hydrolysis with DNA relaxation at 20 uM using supercoiled plasmid DNA as susbtrate after 1 hr by malachite green assay/Michelis-Menten kinetics analysis (reference value: 0.652 to 0.6529 pmol/s)
[10] = compound: COc1cc(NC(C)=O)c(O)c2nccc(-c3ccccc3NC(=O)c3ccccc3)c12; test: (§2) Competitive inhibition of human topoisomerase 2alpha ATPase activity assessed as Vmax for ATP hydrolysis with DNA relaxation at 10 uM using supercoiled plasmid DNA as susbtrate after 1 hr by malachite green assay/Michelis-Menten kinetics analysis (reference value: 0.652 to 0.6529 pmol/s)
[11] = compound: Cn1ccc2c(c1=O)C(=O)c1nccc3c1c-2nc1ccccc13; test: as §2
[12] = compound: COc1cc(NC(C)=O)c(O)c2nccc(-c3ccccc3NC(=O)c3ccccc3)c12; test: Competitive inhibition of human topoisomerase 2alpha ATPase activity assessed as Km for ATP hydrolysis with DNA relaxation at 5 uM using supercoiled plasmid DNA as susbtrate after 1 hr by malachite green assay/Michelis-Menten kinetics analysis (reference value: 317.8 to 350.1 microM)

**Q.** Which inhibition [1] does the source give for `CC(=O)Nc1ccc2c(-c3ccccc3)ccnc2c1O` here?
**A.** 25%

**Q.** What about the Drug metabolism [2] of the same molecule?
**A.** Metabolite_Detected

**Q.** And the Drug metabolism [3]?
**A.** Metabolite_Notdetected

**Q.** What about the Stability [4] of the same molecule?
**A.** Stable

B1: DNA topoisomerase 2-alpha (Homo sapiens), P11388 (protein)
chain: MEVSPLQPVNENMQVNKIKKNEDAKKRLSVERIYQKKTQLEHILLRPDTYIGSVELVTQQMWVYDEDVGINYREVTFVPGLYKIFDEILVNAADNKQRDPKMSCIRVTIDPENNLISIWNNGKGIPVVEHKVEKMYVPALIFGQLLTSSNYDDDEKKVTGGRNGYGAKLCNIFSTKFTVETASREYKKMFKQTWMDNMGRAGEMELKPFNGEDYTCITFQPDLSKFKMQSLDKDIVALMVRRAYDIAGSTKDVKVFLNGNKLPVKGFRSYVDMYLKDKLDETGNSLKVIHEQVNHRWEVCLTMSEKGFQQISFVNSIATSKGGRHVDYVADQIVTKLVDVVKKKNKGGVAVKAHQVKNHMWIFVNALIENPTFDSQTKENMTLQPKSFGSTCQLSEKFIKAAIGCGIVESILNWVKFKAQVQLNKKCSAVKHNRIKGIPKLDDANDAGGRNSTECTLILTEGDSAKTLAVSGLGVVGRDKYGVFPLRGKILNVREASHKQIMENAEINNIIKIVGLQYKKNYEDEDSLKTLRYGKIMIMTDQDQDGSHIKGLLINFIHHNWPSLLRHRFLEEFITPIVKVSKNKQEMAFYSLPEFEEWKSSTPNHKKWKVKYYKGLGTSTSKEAKEYFADMKRHRIQFKYSGPEDDAAISLAFSKKQIDDRKEWLTNFMEDRRQRKLLGLPEDYLYGQTTTYLTYNDFINKELILFSNSDNERSIPSMVDGLKPGQRKVLFTCFKRNDKREVKVAQLAGSVAEMSSYHHGEMSLMMTIINLAQNFVGSNNLNLLQPIGQFGTRLHGGKDSASPRYIFTMLSSLARLLFPPKDDHTLKFLYDDNQRVEPEWYIPIIPMVLINGAEGIGTGWSCKIPNFDVREIVNNIRRLMDGEEPLPMLPSYKNFKGTIEELAPNQYVISGEVAILNSTTIEISELPVRTWTQTYKEQVLEPMLNGTEKTPPLITDYREYHTDTTVKFVVKMTEEKLAEAERVGLHKVFKLQTSLTCNSMVLFDHVGCLKKYDTVLDILRDFFELRLKYYGLRKEWLLGMLGAESAKLNNQARFILEKIDGKIIIENKPKKELIKVLIQRGYDSDPVKAWKEAQQKVPDEEENEESDNEKETEKSDSVTDSGPTFNYLLDMPLWYLTKEKKDELCRLRNEKEQELDTLKRKSPSDLWKEDLATFIEELEAVEAKEKQDEQVGLPGKGGKAKGKKTQMAEVLPSPRGQRVIPRITIEMKAEAEKKNKKKIKNENTEGSPQEDGVELEGLKQRLEKKQKREPGTKTKKQTTLAFKPIKKGKKRNPWSDSESDRSSDESNFDVPPRETEPRRAATKTKFTMDLDSDEDFSDFDEKTDDEDFVPSDASPPKTKTSPKLSNKELKPQKSVVSDLEADDVKGSVPLSSSPPATHFPDETEITNPVPKKNVTVKKTAAKSQSSTSTTGAKKRAAPKGTKRDPALNSGVSQKPDPAKTKNRRKRKPSTSDDSDSNFEKIVSKAVTSKKSKGESDDFHMDFDSAVAPRAKSVRAKKPIKYLEESDEDDLF
**Q.** With B1 as the molecule, how does the Vmax [5] read?
**A.** 0.65 pmol/s

**Q.** What about the Km [6] of the same molecule?
**A.** 651 µM

**Q.** What about the Km [7] of the same molecule?
**A.** 387 µM

**Q.** What about the Km [8] of the same molecule?
**A.** 518 µM

**Q.** And the Vmax [9]?
**A.** 0.65 pmol/s

**Q.** What about the Vmax [10] of the same molecule?
**A.** 0.646 pmol/s

**Q.** What about the Vmax [11] of the same molecule?
**A.** 0.657 pmol/s

**Q.** What about the Km [12] of the same molecule?
**A.** 380 µM
